From ChEMBL document CHEMBL4257518, “Inhibition of O-GlcNAc transferase (OGT) by peptidic hybrids” (Medchemcomm, 2018)
pIC50: −log10 of the molar value. Calls of active or inactive are those of the source. The calls are words filed in the database; no cut-off is given here. Side chains are listed from the residue outwards. Peptide text beside a SMILES is read from it. * marks the point of attachment. X3 = O=c1ccn([C@@H]2O[C@H](COCCOCCN*)[C@@H](O)[C@H]2O)c(=O)[nH]1; X2 = O=c1ccn([C@@H]2O[C@H](COCCN*)[C@@H](O)[C@H]2O)c(=O)[nH]1; X1 = O=c1ccn([C@@H]2O[C@H](CN*)[C@@H](O)[C@H]2O)c(=O)[nH]1; X4 = O=C(c1cc(=O)[nH]c2ccccc12)*; 4Amb = NCc1ccc(C(=O)O)cc1

What was measured:
[1] = biological target: T1, UDP-N-acetylglucosamine--peptide N-acetylglucosaminyltransferase 110 kDa subunit (Homo sapiens) (UniProt O15294); test: Inhibition of OGT (unknown origin) at 1 mM using UDP-GlcNAc as substrate measured after 2 hrs by UDP-Glo luminescence assay relative to control
T1 sequence (whole entry): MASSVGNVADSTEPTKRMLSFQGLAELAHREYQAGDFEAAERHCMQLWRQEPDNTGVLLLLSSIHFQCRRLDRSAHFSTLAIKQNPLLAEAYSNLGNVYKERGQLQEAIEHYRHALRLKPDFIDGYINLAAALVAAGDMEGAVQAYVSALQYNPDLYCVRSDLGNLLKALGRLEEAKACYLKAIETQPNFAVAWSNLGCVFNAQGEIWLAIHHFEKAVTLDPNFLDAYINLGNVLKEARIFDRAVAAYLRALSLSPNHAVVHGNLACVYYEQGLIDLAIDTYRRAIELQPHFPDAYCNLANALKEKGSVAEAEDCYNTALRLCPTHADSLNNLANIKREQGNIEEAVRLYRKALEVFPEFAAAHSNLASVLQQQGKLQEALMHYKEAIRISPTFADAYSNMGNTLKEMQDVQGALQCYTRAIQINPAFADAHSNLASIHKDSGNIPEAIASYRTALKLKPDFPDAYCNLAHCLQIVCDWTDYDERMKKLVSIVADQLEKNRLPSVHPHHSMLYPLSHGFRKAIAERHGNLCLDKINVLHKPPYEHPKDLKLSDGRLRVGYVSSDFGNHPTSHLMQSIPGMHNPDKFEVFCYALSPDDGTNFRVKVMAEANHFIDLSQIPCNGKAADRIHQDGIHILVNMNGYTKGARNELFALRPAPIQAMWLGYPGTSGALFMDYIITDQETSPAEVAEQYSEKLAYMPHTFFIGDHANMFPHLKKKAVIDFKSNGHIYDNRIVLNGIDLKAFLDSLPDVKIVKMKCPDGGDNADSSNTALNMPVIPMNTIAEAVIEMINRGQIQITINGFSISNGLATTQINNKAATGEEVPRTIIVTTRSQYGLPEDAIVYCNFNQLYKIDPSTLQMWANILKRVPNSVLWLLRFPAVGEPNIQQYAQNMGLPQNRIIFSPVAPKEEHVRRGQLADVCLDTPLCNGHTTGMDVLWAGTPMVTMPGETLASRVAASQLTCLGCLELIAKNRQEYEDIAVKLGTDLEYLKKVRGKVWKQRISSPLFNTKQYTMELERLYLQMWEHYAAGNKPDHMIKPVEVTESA
How it was run: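 Single-point OGT inhibition at 1 mM, read by UDP-Glo glycosyltransferase assay (UDP released from UDP-GlcNAc donor).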

[2] = biological target: T2, UDP-N-acetylglucosamine--peptide N-acetylglucosaminyltransferase 110 kDa subunit (Homo sapiens, UniProt O15294); test: Inhibition of OGT (unknown origin) using UDP-GlcNAc as substrate measured after 2 hrs by UDP-Glo luminescence assay
T2 sequence (O15294 whole entry): T1 sequence (whole entry)

[3] = biological target: T1, UDP-N-acetylglucosamine--peptide N-acetylglucosaminyltransferase 110 kDa subunit (Homo sapiens); test: Competitive inhibition of OGT (unknown origin) at 0.5 mM in presence of RBL_2_410_422 peptide by microarray analysis
How it was run: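 Peptide microarray with immobilized RBL-2_410–422 as OGT acceptor; inhibitor peptide present at 0.5 mM, water in parallel control. O-GlcNAcylation followed in real time by FITC-labelled antibody binding to O-GlcNAcylated RBL-2_410–422.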

Compound | inhibition [1] | further results
COc1ccc(CNC(=O)c2cc(=O)[nH]c3ccccc23)cc1 | 90% | 
CC(C)[C@H](NC(=O)[C@@H](N)CS)C(=O)N[C@H](C(=O)N1CCC[C@H]1C(=O)N[C@H](C(=O)N[C@@H](CCC(=O)NC[C@H]1O[C@@H](n2ccc(=O)[nH]c2=O)[C@H](O)[C@@H]1O)C(=O)N[C@H](C(=O)N[C@@H](C)C(N)=O)[C@@H](C)O)C(C)C)[C@@H](C)O (H-CVTPVE(X1)TA-NH2) |  | pIC50 [2]: 3.53
O=C(NCc1ccccc1)c1cc(O)nc2ccccc12 | 90% | 
CC(C)[C@H](NC(=O)[C@@H](N)CS)C(=O)N[C@H](C(=O)N1CCC[C@H]1C(=O)N[C@H](C(=O)N[C@@H](CCC(=O)NCCOC[C@H]1O[C@@H](n2ccc(=O)[nH]c2=O)[C@H](O)[C@@H]1O)C(=O)N[C@H](C(=O)N[C@@H](C)C(N)=O)[C@@H](C)O)C(C)C)[C@@H](C)O (H-CVTPVE(X2)TA-NH2) |  | pIC50 [2]: < 3.00
CC(C)[C@H](NC(=O)[C@@H](N)CS)C(=O)N[C@H](C(=O)N1CCC[C@H]1C(=O)N[C@H](C(=O)N[C@@H](CCC(=O)NCCOCCOC[C@H]1O[C@@H](n2ccc(=O)[nH]c2=O)[C@H](O)[C@@H]1O)C(=O)N[C@H](C(=O)N[C@@H](C)C(N)=O)[C@@H](C)O)C(C)C)[C@@H](C)O (H-CVTPVE(X3)TA-NH2) |  | pIC50 [2]: 3.31
O=C(NCc1ccc2c(c1)OCCO2)c1cc(=O)[nH]c2ccccc12 | 90% | 
O=C(O)c1cc(O)nc2ccccc12 | 90% | 
O=C(NCc1ccccc1Cl)c1cc(O)nc2ccccc12 | 90% | 
H-RVPSAQS-NH2 |  | pIC50 [2]: 3.71
CC(C)(C)OC(=O)CNC(=O)c1cc(=O)[nH]c2ccccc12 | 90% | 
CCOC(=O)CCCNC(=O)c1cc(=O)[nH]c2ccccc12 | 90% | 
CC(C)[C@H](NC(=O)[C@@H](N)CCCNC(=N)N)C(=O)N1CCC[C@H]1C(=O)N[C@@H](CO)C(=O)N[C@@H](CCC(=O)NC[C@H]1O[C@@H](n2ccc(=O)[nH]c2=O)[C@H](O)[C@@H]1O)C(=O)N[C@@H](CCC(N)=O)C(=O)N[C@@H](CO)C(N)=O (H-RVPSE(X1)QS-NH2) |  | pIC50 [2]: < 3.00
CC(C)[C@H](NC(=O)[C@@H](N)CS)C(=O)N[C@H](C(=O)N1CCC[C@H]1C(=O)N[C@H](C(=O)N[C@@H](CCCCNC(=O)c1ccc(CNC(=O)c2cc(=O)[nH]c3ccccc23)cc1)C(=O)N[C@H](C(=O)N[C@@H](C)C(N)=O)[C@@H](C)O)C(C)C)[C@@H](C)O (H-CVTPVK([4Amb-X4])TA-NH2) |  | pIC50 [2]: 3.93
CCNC(=O)CCNC(=O)c1ccc(NC(=O)c2cc(=O)[nH]c3ccccc23)cc1 | 90% | 
CCOC(=O)C1CCC(CNC(=O)c2cc(=O)[nH]c3ccccc23)CC1 (stereo unspecified) | 90% | 
H-KENSPCVTPVATA-OH |  | inhibition [3]: Active

Compound | inhibition [1] | further results
CC(C)[C@H](NC(=O)[C@@H](N)CCCNC(=N)N)C(=O)N1CCC[C@H]1C(=O)N[C@@H](CO)C(=O)N[C@@H](CCC(=O)NCCOC[C@H]1O[C@@H](n2ccc(=O)[nH]c2=O)[C@H](O)[C@@H]1O)C(=O)N[C@@H](CCC(N)=O)C(=O)N[C@@H](CO)C(N)=O (H-RVPSE(X2)QS-NH2) |  | pIC50 [2]: < 3.00
H-CVTPVATA-NH2 |  | pIC50 [2]: 3.41
COc1ccc(CNC(=O)c2cc(=O)[nH]c3ccccc23)cc1OC | 90% | 
NS(=O)(=O)c1ccc(CNC(=O)c2cc(O)nc3ccccc23)cc1 | 90% | 
O=C(O)c1ccc(CNC(=O)c2cc(=O)[nH]c3ccccc23)cc1 | 90% | 
O=C(NCC1CCC(C(=O)O)CC1)c1cc(=O)[nH]c2ccccc12 (stereo unspecified) | 90% | 
O=C(O)CCCNC(=O)c1cc(=O)[nH]c2ccccc12 | 90% | 
CC(C)(C)OC(=O)CCNC(=O)c1cc(=O)[nH]c2ccccc12 | 90% | 
CCOC(=O)c1ccc(CNC(=O)c2cc(=O)[nH]c3ccccc23)cc1 | 90% | 
Nc1ccc(CNC(=O)c2cc(=O)[nH]c3ccccc23)cc1 | 90% | 
O=C(O)CNC(=O)c1cc(=O)[nH]c2ccccc12 | 90% | 
Nc1ccccc1CNC(=O)c1cc(=O)[nH]c2ccccc12 | 90% | 
O=C(O)CCNC(=O)c1cc(=O)[nH]c2ccccc12 | 90% | 
CCc1nnc(NC(=O)c2cc(=O)[nH]c3ccccc23)s1 | 90% | 
O=C(O)CCNC(=O)c1ccc(NC(=O)c2cc(=O)[nH]c3ccccc23)cc1 | 90% | 
